Bioassay records (PubChem)
Sampled rows, rich in hits. Any-hit rate of the full collection: about 2.6%.
Runt-CBFb FRET – inhibitors of human RUNX1 Runt domain binding to CBFb; Q01196+Q13951; Cerulean-Runt/Venus-CBFb FRET ratio 530/480, 1 h; inhibition, % at 20 µM; 220,000 tested, 0.46% active;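 active means inhibition over about 50% at 20 µM in the single-dose screen, limit read from the data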
Target sequence (Q01196 whole entry, looked up, the tested form may be a part): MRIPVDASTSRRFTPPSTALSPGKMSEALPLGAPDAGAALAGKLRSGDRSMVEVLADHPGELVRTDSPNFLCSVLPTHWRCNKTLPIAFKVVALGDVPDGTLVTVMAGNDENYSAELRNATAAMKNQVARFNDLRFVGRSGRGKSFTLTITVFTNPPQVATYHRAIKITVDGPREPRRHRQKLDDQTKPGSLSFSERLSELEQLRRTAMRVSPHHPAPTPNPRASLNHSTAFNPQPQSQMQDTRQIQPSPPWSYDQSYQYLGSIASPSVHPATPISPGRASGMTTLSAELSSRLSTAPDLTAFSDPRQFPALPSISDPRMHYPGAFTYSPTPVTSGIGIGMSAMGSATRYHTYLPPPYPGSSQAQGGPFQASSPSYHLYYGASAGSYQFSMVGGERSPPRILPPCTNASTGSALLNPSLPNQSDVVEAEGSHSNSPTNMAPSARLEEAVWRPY
Target sequence (Q13951 whole entry, looked up, the tested form may be a part): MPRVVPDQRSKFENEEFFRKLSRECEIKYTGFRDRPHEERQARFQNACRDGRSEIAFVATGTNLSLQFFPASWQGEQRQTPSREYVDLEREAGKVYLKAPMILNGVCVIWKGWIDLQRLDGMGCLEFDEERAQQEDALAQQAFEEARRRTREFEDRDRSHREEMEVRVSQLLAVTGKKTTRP
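test system = Cerulean-Runt domain fusion protein, energy donor | probe or stimulus = Venus-CBFb binding partner, 100 nM | incubation = two 1 h room-temperature incubations shielded from light | detection = fluorescence energy transfer, 422 nm excitation, 530/480 nm emission | measure = loss of energy transfer signal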
Runt-SMMHC FRET – Runt domain-CBFb-SMMHC interaction inhibition; inhibition, % at 20 µM; Q01196+Q13951; Cerulean-Runt/Venus-CBFb-SMMHC FRET ratio 530/480, 1 h; AID 1434; 220,000 tested, 0.74% active;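 active means mean inhibition across duplicate retests at 20 µM reaching about 50%, limit read from the data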;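 further: inhibitors lower the FRET ratio by blocking Runt binding to CBFb-SMMHC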
IMP-1 inhibitor – blocks Pseudomonas aeruginosa IMP-1 metallo-beta-lactamase; purified IMP-1, nitrocefin hydrolysis, epi-absorbance fluorescence; inhibition, % at 5.6 µM; 290,000 tested, 0.45% active; AID 1556;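 active means inhibition above the mean plus 3 SD of all compounds in the same screening run, cut at about 4.5% in these data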
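System: purified recombinant IMP-1 beta-lactamase. Medium: Zinc- and detergent-supplemented HEPES buffer, pH 7.1. Compound: one 5.6 µM dose […]. Schedule: 15 min preincubation plus 25 min reaction at 25 °C. Technique: Epi-absorbance fluorescence, 480 nm excitation, 530 nm emission.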
RanGTP-Imp inh – disruptors of Ran-importin-beta complex formation – biochemical, FRET, CFP-Ran, YFP-importin-beta, homogeneous, primary screen; inhibition, % (concentration not given with the values); AID 2216; 300,000 tested, 1.1% active; cell-free CFP-Ran/YFP-importin-beta FRET ratio;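 active means more than half of the replicate wells show a fall in the fluorescence ratio signal beyond about 16%, limit read from the data, passing the limit was not always enough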
VIM-2 inh – inhibitors of Pseudomonas aeruginosa VIM-2 metallo-beta-lactamase; AID 1527; 290,000 tested, 0.89% active; inhibition, % at 5.6 µM; purified VIM-2, nitrocefin hydrolysis, epi-absorbance fluorescence;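 active means inhibition above the mean of all tested compounds plus 3 SD, cutoff set per screening run, cut at about 7.5% in these data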;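 further: red hydrolysis product quenches plate fluorescence so inhibitors raise well fluorescence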
YIC FRET counter – counter-screen for RanGTP-importin-beta inhibitors: YIC FRET probe; AID 435026; 1,000 tested, 40% active; shares compounds with RanGTP-Imp inh; IC50, µM; Purified YIC probe, intramolecular FRET ratio YFP/CFP;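 active means fitted half-maximal inhibitory concentration no more than tenfold above the top dose tested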
Numbers stand for hits.

Results for COc1cc(C(=O)Nc2nnc(SCC(=O)NCC3CCCO3)s2)cc(OC)c1OC (stereo not given) ?
IMP-1 inhibitor: inactive; RanGTP-Imp inh: inactive; VIM-2 inh: inactive

How did Cc1cc(C)n(-c2nc3ccccc3nc2Nc2ccc3c(c2)OCO3)n1 do in these assays?
Runt-CBFb FRET: inactive; Runt-SMMHC FRET: inactive; IMP-1 inhibitor: inactive; RanGTP-Imp inh: inactive; VIM-2 inh: inactive

Results for CCc1ccc(C2C(C#N)=C(N)SC(N)=C2C#N)cc1 ?
Runt-CBFb FRET: inactive; Runt-SMMHC FRET: inactive; IMP-1 inhibitor: inactive; RanGTP-Imp inh: 39; VIM-2 inh: inactive; YIC FRET counter: inactive

How did CCOc1ccc2c(c1)N(C(=O)CN1C(=O)CCC1=O)C(C)(C)C=C2C do in these assays?
Runt-CBFb FRET: inactive; Runt-SMMHC FRET: inactive; IMP-1 inhibitor: inactive; RanGTP-Imp inh: inactive; VIM-2 inh: inactive

How did O=C(O)c1ccccc1C(=O)Nc1ccc(Br)c2cccnc12 do in these assays?
Runt-CBFb FRET: inactive; Runt-SMMHC FRET: inactive; IMP-1 inhibitor: inactive; RanGTP-Imp inh: 17; VIM-2 inh: inactive; YIC FRET counter: inactive

Results for CSc1ccc(C2C(C(=O)c3ccco3)=C(O)C(=O)N2c2nnc(SC)s2)cc1 (stereo not given) ?
IMP-1 inhibitor: inactive; RanGTP-Imp inh: inactive; VIM-2 inh: inactive

How did CN(C)S(=O)(=O)c1cccc(NC(=O)c2ccc(Sc3nncn3C)c([N+](=O)[O-])c2)c1 do in these assays?
Runt-CBFb FRET: inactive; Runt-SMMHC FRET: inactive; IMP-1 inhibitor: inactive; RanGTP-Imp inh: inactive; VIM-2 inh: inactive

What do the screens show for `Cc1cnc(C(=O)Nc2ccc(S(=O)(=O)N(C(C)C)C(C)C)cc2)cn1`?
IMP-1 inhibitor: inactive; RanGTP-Imp inh: 19.7; VIM-2 inh: inactive; YIC FRET counter: inactive

What do the screens show for `COC(=O)N(C)C[C@H]1OCc2cn(nn2)CCCC(=O)N([C@@H](C)CO)C[C@H]1C`?
YIC FRET counter: inactive

How did CCn1c(SCc2nc(-c3ccccc3)no2)nnc1-c1cccs1 do in these assays?
Runt-CBFb FRET: inactive; Runt-SMMHC FRET: inactive; IMP-1 inhibitor: inactive; RanGTP-Imp inh: 24; VIM-2 inh: inactive; YIC FRET counter: inactive

How did Clc1ccc(-c2cn3c(n2)-c2ccccc2C3)cc1Cl do in these assays?
Runt-CBFb FRET: inactive; Runt-SMMHC FRET: inactive; IMP-1 inhibitor: inactive; RanGTP-Imp inh: inactive; VIM-2 inh: inactive

Results for Cc1cccc(C)c1N1CCN(S(=O)(=O)c2ccc(F)cc2)CC1 ?
Runt-CBFb FRET: inactive; Runt-SMMHC FRET: inactive; IMP-1 inhibitor: inactive; RanGTP-Imp inh: 19; VIM-2 inh: inactive; YIC FRET counter: inactive

How did COc1ccccc1C(C)NS(=O)(=O)c1cccs1 (stereo not given) do in these assays?
IMP-1 inhibitor: inactive; RanGTP-Imp inh: inactive; VIM-2 inh: inactive

Results for Cc1cc(C(=O)N/N=C2\CC(=O)CC(C)(C)C2)n[nH]1 ?
Runt-CBFb FRET: inactive; Runt-SMMHC FRET: inactive; IMP-1 inhibitor: inactive; RanGTP-Imp inh: 16.2; VIM-2 inh: inactive; YIC FRET counter: inactive

Results for COC(=O)[C@H]1[C@H](c2ccccc2)[C@H](C(=O)OC)O[C@H]1c1ccccc1 ?
RanGTP-Imp inh: inactive

What do the screens show for `CCN(CC)Cc1cc(C(=O)O)c(C)o1`?
IMP-1 inhibitor: inactive; RanGTP-Imp inh: inactive; VIM-2 inh: inactive

Results for CC(C)(C)CN1CCC(n2nccc2NC(=O)c2ccccc2Cl)CC1 ?
IMP-1 inhibitor: inactive; RanGTP-Imp inh: 20; VIM-2 inh: inactive; YIC FRET counter: inactive

How did COC(=O)c1ccc(NC(=O)C(=O)N2CCN(C(=S)Nc3ccccc3OC)CC2)cc1 do in these assays?
Runt-CBFb FRET: inactive; Runt-SMMHC FRET: inactive; IMP-1 inhibitor: inactive; RanGTP-Imp inh: 20; VIM-2 inh: inactive; YIC FRET counter: inactive

What do the screens show for `Cc1c(NS(=O)(=O)c2cccs2)cccc1-c1nc2cccnc2s1`?
Runt-CBFb FRET: inactive; Runt-SMMHC FRET: inactive; IMP-1 inhibitor: inactive; RanGTP-Imp inh: inactive; VIM-2 inh: inactive

What do the screens show for `Cc1ccc(OCC(=O)c2cc(C)n(Cc3cccs3)c2C)c([N+](=O)[O-])n1`?
Runt-CBFb FRET: inactive; Runt-SMMHC FRET: inactive; IMP-1 inhibitor: inactive; RanGTP-Imp inh: inactive; VIM-2 inh: inactive

What do the screens show for `Cc1ccc(OCC(=O)c2cc(C)n(CC(F)(F)F)c2C)c([N+](=O)[O-])n1`?
Runt-CBFb FRET: inactive; Runt-SMMHC FRET: inactive; IMP-1 inhibitor: inactive; RanGTP-Imp inh: 20; VIM-2 inh: inactive; YIC FRET counter: inactive

What do the screens show for `CC1CC(C)CN(C(=O)COC(=O)c2nn(C)c(=O)c3ccccc23)C1` (stereo not given)?
RanGTP-Imp inh: inactive

How did CCc1ccc(NC2=CC(=O)CC(C)(C)C2)cc1 do in these assays?
IMP-1 inhibitor: inactive; RanGTP-Imp inh: inactive; VIM-2 inh: inactive

What do the screens show for `Cc1nn(C)c(Oc2ccc(Cl)cc2)c1C(=O)O`?
Runt-CBFb FRET: inactive; Runt-SMMHC FRET: inactive; IMP-1 inhibitor: inactive; RanGTP-Imp inh: 23; VIM-2 inh: inactive; YIC FRET counter: inactive

What do the screens show for `CC1CCCCN1C(=O)Cn1c(=O)oc2cc(S(=O)(=O)N3CCCC3)ccc21` (stereo not given)?
IMP-1 inhibitor: inactive; RanGTP-Imp inh: 17; VIM-2 inh: inactive; YIC FRET counter: inactive

What do the screens show for `Cc1ccc(S(=O)(=O)N(C)Cc2ccc(C(=O)N/N=C3\CC(=O)CC(C)(C)C3)cc2)cc1`?
Runt-CBFb FRET: inactive; Runt-SMMHC FRET: inactive; IMP-1 inhibitor: inactive; RanGTP-Imp inh: 18.6; VIM-2 inh: inactive; YIC FRET counter: inactive

Results for COc1cccc(C2=NOC(C(=O)Nc3cc(C)on3)C2)c1 (stereo not given) ?
Runt-CBFb FRET: inactive; Runt-SMMHC FRET: inactive; IMP-1 inhibitor: inactive; RanGTP-Imp inh: 19; VIM-2 inh: inactive; YIC FRET counter: inactive

How did COc1cc(C(=O)COC(=O)c2cc([N+](=O)[O-])ccc2N2CCOCC2)ccc1OC(F)F do in these assays?
RanGTP-Imp inh: inactive

How did COc1ccc(-n2c(N)c(C(=O)NCc3ccco3)c3nc4ccccc4nc32)cc1OC do in these assays?
Runt-CBFb FRET: inactive; Runt-SMMHC FRET: inactive; IMP-1 inhibitor: inactive; RanGTP-Imp inh: 17; VIM-2 inh: inactive; YIC FRET counter: 33

Results for Nc1c(C(=O)NCc2ccccc2)c2nc3ccccc3nc2n1-c1ccc2c(c1)OCO2 ?
Runt-CBFb FRET: inactive; Runt-SMMHC FRET: inactive; IMP-1 inhibitor: inactive; RanGTP-Imp inh: 35; VIM-2 inh: inactive; YIC FRET counter: 11
